Data on 10 compounds can be found in ChEMBL document CHEMBL3085650, “Extending the record of bis-γ-pyrone polypropionates from marine pulmonate mollusks” (J Nat Prod, 2013).

Some results are limits rather than exact numbers.

One experiment deals with A549. The experiment in a line: Growth inhibition of human A549 cells after 72 hrs by MTT assay. As to conditions: A549, 72 h. The class given is functional, cell-based. In a few lines: (§1)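 Human cancer cell lines (from ATCC, ECACC or DSMZ) cultured 72 h with compound; viable cells measured by MTT colorimetric assay, where mitochondrial succinate dehydrogenase reduces yellow MTT to blue formazan, read by spectrophotometry. Optical density of treated versus control cells gives growth inhibition, expressed as IC50 (μM). Camptothecin and etoposide served as reference compounds.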

A further experiment has as its system MCF7. The experiment in a line: Growth inhibition of human MCF7 cells after 72 hrs by MTT assay. It counts as functional, cell-based. As to conditions: MCF7, 72 h. In a few lines:
as §1

For the next experiment, the system named is PC-3. Description: Growth inhibition of human PC3 cells after 72 hrs by MTT assay. It counts as functional, cell-based. As to conditions: PC-3, 72 h. In a few lines: as §1
In general terms: Formazan colour is commonly taken as a measure of viable cells.

Experiment [1] is described as follows: Growth inhibition of human Hs683 cells after 72 hrs by MTT assay. It counts as functional, cell-based. As to conditions: Hs 683, 72 h. The gist of the method: as §1
A short description of experiment [2]: Growth inhibition of human U373 cells after 72 hrs by MTT assay. The class given is functional, cell-based, U-373MG ATCC. As to conditions: U373 MG. In a few lines:
as §1

The next experiment relates to SK-MEL-28. Description: Growth inhibition of human SK-MEL-28 cells after 72 hrs by MTT assay. The class given is functional, cell-based. As to conditions: SK-MEL-28, 72 h. The gist of the method: as §1

By IC50 is commonly meant the concentration that gives 50% inhibition. Lower therefore signals greater potency. As to `CCC(=O)[C@H](C)c1oc([C@H](C)[C@@H]2O[C@](O)([C@@H](C)c3oc(CC)c(C)c(=O)c3C)[C@@H](C)[C@@H](O)[C@@H]2C)c(C)c(=O)c1C`, the IC50 (with A549; in the experiment on MCF7; in the experiment on PC-3; in experiment [1]; in experiment [2]; in the experiment on SK-MEL-28) was more than 100 µM in each case.
With `CCc1oc([C@H](C)/C=C(\C)[C@H](OC(C)=O)[C@H](C)[C@@H](OC(=O)CC(C)C)[C@@H](C)c2oc([C@@H](C)[C@@H](O)CC)c(C)c(=O)c2C)c(C)c(=O)c1C`, the concentration for half-maximal inhibition (IC50) in the experiment on A549 came to 15 µM; in the experiment with MCF7 it was 15 µM; in the experiment on PC-3, 3 µM; in experiment [1], 30 µM; in experiment [2], 21 µM; with SK-MEL-28, 25 µM.
Regarding `CCc1oc([C@H](C)/C=C(\C)[C@H](O)[C@H](C)[C@@H](OC(=O)CC(C)C)[C@@H](C)c2oc([C@@H](C)[C@@H](O)CC)c(C)c(=O)c2C)c(C)c(=O)c1C`, the half-inhibitory concentration (IC50) (with A549; in the experiment with MCF7; in the experiment with PC-3; in experiment [1]; in experiment [2]; with SK-MEL-28) was more than 100 µM each time.
On to `CC[C@@]1(O)C(=O)OCc2c1cc1n(c2=O)Cc2cc3ccccc3nc2-1` [CAMPTOTHECIN], for which the IC50 in the experiment on A549 was less than 0.01 µM; in the experiment on MCF7, less than 0.01 µM; with PC-3, 0.01 µM; in experiment [1] it was less than 0.01 µM; in experiment [2], 0.015 µM; in the experiment on SK-MEL-28 it was less than 0.01 µM.
In the case of `CCc1oc([C@H](C)/C=C(\C)[C@H](OC(C)=O)[C@H](C)[C@@H](OC(=O)CC(C)C)[C@@H](C)c2oc([C@@H](C)[C@H](CC)OC(C)=O)c(C)c(=O)c2C)c(C)c(=O)c1C`, the IC50 in the experiment on A549 amounted to 28 µM; in the experiment with MCF7, 25 µM; with PC-3, 7 µM; in experiment [1] it was 24 µM; in experiment [2] it was 32 µM; in the experiment on SK-MEL-28, 33 µM.
In the case of `CCC(=O)O[C@@H](/C(C)=C/[C@@H](C)c1oc(CC)c(C)c(=O)c1C)[C@H](C)[C@@H](OC(=O)CC(C)C)[C@@H](C)c1oc([C@@H](C)[C@H](CC)OC(C)=O)c(C)c(=O)c1C`, the IC50 in the experiment on A549 came out at 3 µM; with MCF7, 4 µM; with PC-3 it was 2 µM; in experiment [1] it was 3 µM; in experiment [2] it was 9 µM; with SK-MEL-28, 7 µM.
Regarding `CCC(=O)O[C@@H](/C(C)=C/[C@@H](C)c1oc(CC)c(C)c(=O)c1C)[C@H](C)[C@@H](OC(=O)CC(C)C)[C@@H](C)c1oc([C@@H](C)[C@@H](O)CC)c(C)c(=O)c1C`, the IC50 was determined as 12 µM with A549; 12 µM with MCF7; 3 µM with PC-3; 13 µM in experiment [1]; 21 µM in experiment [2]; 25 µM in the experiment with SK-MEL-28.
For the compound `CCC(=O)[C@@H](C)c1oc([C@H](C)[C@@H]2O[C@](O)([C@@H](C)c3oc(CC)c(C)c(=O)c3C)[C@@H](C)[C@@H](O)[C@@H]2C)c(C)c(=O)c1C`, the IC50 is more than 100 µM in the experiment with A549; 87 µM with MCF7; 82 µM in the experiment with PC-3; more than 100 µM in experiment [1]; more than 100 µM in experiment [2]; more than 100 µM in the experiment on SK-MEL-28.
With `CCC(=O)[C@H](C)c1oc([C@H](C)[C@@H]2O[C@](O)([C@@H](C)c3oc(CC)c(C)c(=O)c3C)[C@@H](C)[C@@H](OC(=O)CC(C)C)[C@@H]2C)c(C)c(=O)c1C`, the IC50 was 26 µM in the experiment on A549; 21 µM with MCF7; 16 µM with PC-3; 23 µM in experiment [1]; 25 µM in experiment [2]; 23 µM in the experiment with SK-MEL-28.
Regarding `COc1cc([C@@H]2c3cc4c(cc3[C@@H](O[C@@H]3O[C@@H]5CO[C@@H](C)O[C@H]5[C@H](O)[C@H]3O)[C@H]3COC(=O)[C@H]23)OCO4)cc(OC)c1O` [ETOPOSIDE], the IC50 in the experiment on A549 is 2 µM; with MCF7, 4 µM; in the experiment with PC-3, more than 100 µM; in experiment [1] it was 2 µM; in experiment [2] it was 25 µM; in the experiment with SK-MEL-28, 3 µM.
